Source: PMC2574800 (Bioorganic & medicinal chemistry, 2008)

Tests used:
[1] = tested on: murine leukemia L1210 cells; assay: Cell growth inhibitory activity, L1210; assay type: cell-based; conditions: Mus musculus, L1210, 48 h, read-out: IC50 (proliferation) L1210
How it was run: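 Murine leukaemia L1210 cells grown with varying concentrations of test compound at 37 °C for two days; cell number counted on a Coulter counter. IC50 is the concentration inhibiting cell proliferation by 50%, taken from dose–response curves. Mean ± SE of at least three independent experiments.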

[2] = tested on: Bovine brain tubulin (colchicine site); assay: Inhibition of [3H]colchicine binding to tubulin; conditions: tubulin 1 μM, colchicine 5 μM, tested compound 1 μM
[3] = tested on: murine mammary carcinoma FM3A cells; assay: Cell growth inhibitory activity, FM3A; assay type: cell-based; conditions: Mus musculus, 48 h, read-out: IC50 (proliferation) FM3A
[4] = tested on: L1210, FM3A, Molt/4 and CEM cells; assay: Cell growth inhibitory activity, range over the four cell lines; assay type: cell-based; conditions: for IC50: read-out: IC50-values range against the four cell lines
How it was run: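 Cells incubated with test compound at 37 °C for two days (L1210, FM3A) or three days (Molt 4, CEM). Cell number counted with a Coulter counter. IC50 taken as the concentration giving 50% inhibition of proliferation, from dose–response curves. Mean ± SE of at least three independent experiments.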

K562 cells = assay: Flow cytometric analysis of cell cycle distribution; assay type: cell-based, human; conditions: 24 h, compound at its 24 h IC50, propidium iodide

Row | SMILES | IC50 [1] [nM] | Effect on cell cycle distribution (K562 cells) | other results
1 | COc1ccc(/C=C\c2cc(OC)c(OC)c(OC)c2)cc1O [CA-4 (1), combretastatin A-4] | 2.8 ± 1.1 |  | Colchicine binding % ± SD (inhibition of [3H]colchicine binding) [2]: 86 ± 3%
2 | COc1ccc2c(N)c(C(=O)c3cc(OC)c(OC)c(OC)c3)[nH]c2c1 [Compound 3a] | 970 ± 24 |  | IC50 [3]: 1600 ± 30 nM
3 | COc1ccc2c(N)c(C(=O)c3cc(OC)c(OC)c(OC)c3)n(C)c2c1 [Compound 4a] | 69 ± 37 |  | IC50 [3]: 97 ± 3 nM
4 | COc1cc(C(=O)c2oc3cccc(OC)c3c2N)cc(OC)c1OC [Compound 5b, (3-Amino-4-methoxybenzofuran-2-yl)(3,4,5-trimethoxyphenyl)methanone] |  |  | Fold less active than 5d in the four cell lines ([4]; antiproliferative activity relative to 5d): over 10 fold
5 | COc1ccc2c(N)c(C(=O)c3cc(OC)c(OC)c(OC)c3)oc2c1 [Compound 5d, (3-Amino-6-methoxybenzofuran-2-yl)(3,4,5-trimethoxyphenyl)methanone] |  | accumulate in late S phase | IC50 [4]: 87 to 430 nM
6 | COc1ccc2c(N(C)C)c(C(=O)c3cc(OC)c(OC)c(OC)c3)oc2c1 [Compound 5i, (3-(Dimethylamino)-6-methoxybenzofuran-2-yl) (3,4,5-trimethoxyphenyl)methanone] |  | accumulation of cells in G2-M | IC50 [4]: 48 to 75 nM
7 | COc1ccc2c(NC(=O)CCl)c(C(=O)c3cc(OC)c(OC)c(OC)c3)oc2c1 [Compound 5l, (3-chloroacetylamino-6-methoxybenzofuran-2-yl)(3,4,5-trimethoxyphenyl)methanone] |  | accumulate in late S phase | 
8 | COc1ccc2c(NC(=O)CI)c(C(=O)c3cc(OC)c(OC)c(OC)c3)oc2c1 [Compound 5n, (3-iodoacetylamino-6-methoxybenzofuran-2-yl)(3,4,5-trimethoxyphenyl)methanone] |  | greatest percentage increase in the percentage of cells in apoptotic cells (subG0-G1 peak) | 
